“And” between values parts separate entries of the source, which are not always exact repeats. Equal values may be shown once.
tested on: Fibroblast; experiment: Multiplex assay against human fibroblast; format: toxicity, cell-based; details: 12 h, 1 µM, compound concentration 1 uM
Summary of the method: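 Per cents of healthy-nucleus cells form the tubulin, mitochondrial-mass and membrane-permeability phenotype values. Live cells were stained at seeding with Hoechst33342, BioTracker Green Microtubule Cytoskeleton Dye, MitoTracker Red and Annexin V Alexa Fluor 680. After compound addition they were imaged on a CQ1 microscope at 37°C and 5% CO2, and CellPathfinder machine-learning gating split them into Hoechst high-intensity objects or normal cells, normal cells into healthy, pyknosed or fragmented nuclei, and pyknosed cells into mitotic or apoptotic.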

SMILES | Population Apoptotic (%) | Population Fragmented Nuclei (%) | Population Healthy Nuclei (%) | Population Hoechst High Intensity Objects (%) | Population Membrane Permeable-Phenotype (%) | Population Mitochondria Different-Phenotype (%) | Population Mitotic Cells (%) | Population Normal (%) | Population Pyknosed Nuclei (%) | Population Tubulin-Different-Phenotype (%)
O=c1cccc2n1C[C@@H]1CNC[C@H]2C1 [CYTISINICLINE] | 5.66% and 13.33% | 10.05% and 5.19% | 61.9% and 75.32% | 0% | 4.27% and 5.17% | 5.98% and 6.9% | 94.34% and 86.67% | 100% | 28.04% and 19.48% | 11.11% and 12.93%
CCc1nn2c(C)cc(C)nc2c1Cc1ccc(-c2nnc(C3CCNCC3)o2)cc1 | 34% and 45% | 17% and 19% | 63% and 46% | 2% and 6% | 2% | 5% and 13% | 65% and 54% | 97% and 93% | 19% and 33% | 35% and 62%

same assay, conditions: 12 h, 1 µM, compound concentration 1 uM

SMILES | Total Cell Count
O=c1cccc2n1C[C@@H]1CNC[C@H]2C1 [CYTISINICLINE] | 189 and 154
CCc1nn2c(C)cc(C)nc2c1Cc1ccc(-c2nnc(C3CCNCC3)o2)cc1 | 153 and 167

same assay, conditions: 12 h, 10 µM, compound concentration 10 uM

SMILES | Population Apoptotic (%) | Population Fragmented Nuclei (%) | Population Healthy Nuclei (%) | Population Hoechst High Intensity Objects (%) | Population Membrane Permeable-Phenotype (%) | Population Mitochondria Different-Phenotype (%) | Population Mitotic Cells (%) | Population Normal (%) | Population Pyknosed Nuclei (%) | Population Tubulin-Different-Phenotype (%)
O=c1cccc2n1C[C@@H]1CNC[C@H]2C1 [CYTISINICLINE] | 15.38% and 16.67% | 13.5% and 4.41% | 62.58% and 80.88% | 0% | 11.76% and 2.42% | 9.8% and 7.27% | 84.62% and 83.33% | 100% | 23.93% and 14.71% | 20.59% and 20.61%
CCc1nn2c(C)cc(C)nc2c1Cc1ccc(-c2nnc(C3CCNCC3)o2)cc1 |  | 19% and 38% | 62% and 44% | 5% and 3% | 0% and 5% | 19% and 14% | 48% and 85% | 94% and 96% | 18% and 17% | 72% and 79%

same assay, conditions: 12 h, 10 µM, compound concentration 10 uM

SMILES | Total Cell Count
O=c1cccc2n1C[C@@H]1CNC[C@H]2C1 [CYTISINICLINE] | 163 and 204
CCc1nn2c(C)cc(C)nc2c1Cc1ccc(-c2nnc(C3CCNCC3)o2)cc1 | 188 and 162

same assay, conditions: 24 h, 1 µM, compound concentration 1 uM

SMILES | Population Apoptotic (%) | Population Fragmented Nuclei (%) | Population Healthy Nuclei (%) | Population Hoechst High Intensity Objects (%) | Population Membrane Permeable-Phenotype (%) | Population Mitochondria Different-Phenotype (%) | Population Mitotic Cells (%) | Population Normal (%) | Population Pyknosed Nuclei (%) | Population Tubulin-Different-Phenotype (%)
O=c1cccc2n1C[C@@H]1CNC[C@H]2C1 [CYTISINICLINE] | 10.81% and 26.67% | 10.86% and 6.41% | 72.4% and 83.97% | 0% | 3.12% and 3.05% | 4.38% and 3.82% | 89.19% and 73.33% | 100% | 16.74% and 9.62% | 13.12% and 12.21%
CCc1nn2c(C)cc(C)nc2c1Cc1ccc(-c2nnc(C3CCNCC3)o2)cc1 | 52% and 56% | 17% and 26% | 68% and 49% | 1% and 7% | 0% and 6% |  | 47% and 43% | 98% and 92% | 13% and 23% | 35% and 65%

same assay, conditions: 24 h, 1 µM, compound concentration 1 uM

SMILES | Total Cell Count
O=c1cccc2n1C[C@@H]1CNC[C@H]2C1 [CYTISINICLINE] | 221 and 156
CCc1nn2c(C)cc(C)nc2c1Cc1ccc(-c2nnc(C3CCNCC3)o2)cc1 | 153 and 177

same assay, conditions: 24 h, 10 µM, compound concentration 10 uM

SMILES | Population Apoptotic (%) | Population Fragmented Nuclei (%) | Population Healthy Nuclei (%) | Population Hoechst High Intensity Objects (%) | Population Membrane Permeable-Phenotype (%) | Population Mitochondria Different-Phenotype (%) | Population Mitotic Cells (%) | Population Normal (%) | Population Pyknosed Nuclei (%) | Population Tubulin-Different-Phenotype (%)
O=c1cccc2n1C[C@@H]1CNC[C@H]2C1 [CYTISINICLINE] | 8% and 22.22% | 9.26% and 6.16% | 75.31% and 85.31% | 0% | 6.56% and 4.44% | 5.74% and 5% | 92% and 77.78% | 100% | 15.43% and 8.53% | 20.49% and 23.33%
CCc1nn2c(C)cc(C)nc2c1Cc1ccc(-c2nnc(C3CCNCC3)o2)cc1 | 53% and 56% | 17% and 40% | 64% and 42% | 9% and 3% | 0% and 11% | 22% and 16% | 46% and 44% | 90% and 96% | 17% | 79% and 80%

same assay, conditions: 24 h, 10 µM, compound concentration 10 uM

SMILES | Total Cell Count
O=c1cccc2n1C[C@@H]1CNC[C@H]2C1 [CYTISINICLINE] | 162 and 211
CCc1nn2c(C)cc(C)nc2c1Cc1ccc(-c2nnc(C3CCNCC3)o2)cc1 | 185 and 151

same assay, conditions: 48 h, 1 µM, compound concentration 1 uM

SMILES | Population Apoptotic (%) | Population Fragmented Nuclei (%) | Population Healthy Nuclei (%) | Population Hoechst High Intensity Objects (%) | Population Membrane Permeable-Phenotype (%) | Population Mitotic Cells (%) | Population Normal (%) | Population Pyknosed Nuclei (%) | Population Tubulin-Different-Phenotype (%) | Total Cell Count
O=c1cccc2n1C[C@@H]1CNC[C@H]2C1 [CYTISINICLINE] | 26.67% and 22.22% | 7.5% and 5.23% | 86.25% and 83.01% | 0% | 0.48% and 1.57% | 73.33% and 77.78% | 100% | 6.25% and 11.76% | 3.38% and 7.09% | 240 and 153
CCc1nn2c(C)cc(C)nc2c1Cc1ccc(-c2nnc(C3CCNCC3)o2)cc1 | 76% and 62% | 21% and 30% | 70% and 54% | 4% | 1% and 3% | 23% and 37% | 95% | 7% and 14% | 32% and 54% | 172 and 168

same assay, conditions: 48 h, 1 µM, compound concentration 1 uM

SMILES | Population Mitochondria Different-Phenotype (%)
CCc1nn2c(C)cc(C)nc2c1Cc1ccc(-c2nnc(C3CCNCC3)o2)cc1 | 2% and 12%

same assay, conditions: 48 h, 10 µM, compound concentration 10 uM

SMILES | Population Apoptotic (%) | Population Fragmented Nuclei (%) | Population Healthy Nuclei (%) | Population Hoechst High Intensity Objects (%) | Population Membrane Permeable-Phenotype (%) | Population Mitotic Cells (%) | Population Normal (%) | Population Pyknosed Nuclei (%) | Population Tubulin-Different-Phenotype (%) | Total Cell Count
O=c1cccc2n1C[C@@H]1CNC[C@H]2C1 [CYTISINICLINE] | 62.5% and 28.57% | 8.67% and 8.44% | 87.24% and 85.65% | 0% | 0% and 2.46% | 37.5% and 71.43% | 100% | 4.08% and 5.91% | 8.19% and 18.72% | 196 and 237
CCc1nn2c(C)cc(C)nc2c1Cc1ccc(-c2nnc(C3CCNCC3)o2)cc1 | 84% and 54% | 23% and 45% | 62% and 47% | 9% and 2% | 0% and 2% | 15% and 45% | 90% and 97% | 13% and 7% | 73% and 78% | 208 and 161

same assay, conditions: 48 h, 10 µM, compound concentration 10 uM

SMILES | Population Mitochondria Different-Phenotype (%)
CCc1nn2c(C)cc(C)nc2c1Cc1ccc(-c2nnc(C3CCNCC3)o2)cc1 | 16% and 17%

— ChEMBL document CHEMBL5724801, “EUbOPEN Chemogenomics Library - Multiplex” (2024)
